The list is not random: actives were taken first. Their share in the collection is about 2.1%.
Apaf-1 inh: inhibitors of human Apaf-1 apoptosome, primary screen, biochemical, DEVD-Rh110 fluorescence, uHTS; actives 0.71% (n = 330,000); inhibition, % at 20 µM; Apoptotic protease-activating factor 1 (Homo sapiens), O14727; reconstituted apoptosome caspase-3 activity; active = inhibition of at least 40% at 20 µM;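 note: plate controls were DMSO wells for no effect and DEVD-CHO caspase inhibitor wells for full effect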
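Material: biochemical Apaf-1 apoptosome reconstitution. Medium: Hepes buffer, pH 7.5. Also added: cytochrome c activation, bis-DEVD rhodamine 110 substrate. Timing: 30 min compound preincubation, 50 min activation, room temperature. Measured by: rhodamine 110 fluorescence at Ex 480/Em 540 nm.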
PP5 primary: PP5 phosphatase inhibitors, primary screen, biochemical, fluorescence | purified PP5c, OMFP substrate fluorescence | inhibition, % at 6.7 µM | actives 0.18% (n = 320,000);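 active = inhibition above the campaign's mean inhibition across all tested compounds plus 3 SD, cut at about 9.5% in these data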;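 note: 0% = DMSO only and 100% = 100 µM cantharidin control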
PP1 inh: PP1-alpha phosphatase inhibitors, primary screen, counter-screen for PP5 inhibitor project, biochemical, fluorescence, OMFP substrate, single point. Serine/threonine-protein phosphatase PP1-alpha catalytic subunit (Homo sapiens), P62136. purified PP1alpha. inhibition, % at 6.7 µM. actives 0.9% (n = 320,000). AID 2235, 2010;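 active = inhibition above the mean inhibition of all tested compounds plus 3 SD, computed separately for each screening campaign, cut at about 15% in these data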
Target sequence (P62136 whole entry, looked up): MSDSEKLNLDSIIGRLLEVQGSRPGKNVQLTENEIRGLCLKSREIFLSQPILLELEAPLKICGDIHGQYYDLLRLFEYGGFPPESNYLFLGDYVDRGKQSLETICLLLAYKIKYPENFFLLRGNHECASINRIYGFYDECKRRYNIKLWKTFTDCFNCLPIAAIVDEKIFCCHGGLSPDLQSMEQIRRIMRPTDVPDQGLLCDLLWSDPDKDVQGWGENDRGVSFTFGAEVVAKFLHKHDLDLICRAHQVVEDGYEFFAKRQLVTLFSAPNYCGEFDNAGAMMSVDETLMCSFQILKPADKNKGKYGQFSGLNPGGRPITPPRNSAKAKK
GSTO1 inh: inhibitors of recombinant GSTO1, primary screen, counter-screen for RBBP9 inhibitor project, biochemical, fluorescence polarization. activity-based probe fluorescence polarization. inhibition, % at 5.96 µM. actives 1.1% (n = 300,000). AID 1974, 2009;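 active = inhibition above the campaign mean inhibition plus 3 SD, cut at about 35% in these data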;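 note: 0% = GSTO1-1 with DMSO and 100% = wells lacking GSTO1-1 enzyme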
TDP2 inh: human TDP2 enzyme inhibitors, primary screen, biochemical, epi absorbance, recombinant enzyme; inhibition, % at 12.8 µM; AID 720702, 2013; actives 0.34% (n = 370,000); Tyrosyl-DNA phosphodiesterase 2 (Homo sapiens), O95551; T5PNP hydrolysis, p-nitrophenol absorbance 415 nm;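 active = inhibition above the mean of all tested compounds plus 3 SD, set per campaign, cut at about 25% in these data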;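 note: 0% = DMSO with enzyme and 100% = buffer with substrate but no TDP2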
Target sequence (O95551 whole entry, looked up): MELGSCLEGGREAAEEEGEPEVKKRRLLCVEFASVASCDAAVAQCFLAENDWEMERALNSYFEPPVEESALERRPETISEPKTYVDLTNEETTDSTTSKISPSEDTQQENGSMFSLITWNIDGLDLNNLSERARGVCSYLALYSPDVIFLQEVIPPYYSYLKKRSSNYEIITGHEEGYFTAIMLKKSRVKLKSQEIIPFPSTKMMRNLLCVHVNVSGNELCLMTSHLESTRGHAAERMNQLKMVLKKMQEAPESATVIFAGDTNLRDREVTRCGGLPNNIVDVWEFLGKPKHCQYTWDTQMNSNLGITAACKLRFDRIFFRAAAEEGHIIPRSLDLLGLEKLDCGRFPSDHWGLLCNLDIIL
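Material: recombinant human TDP2; quantity: TDP2 enzyme at 120 nM final; medium: Tris-HCl pH 7.5 with MgCl2; compound: single concentration, 12.8 µM nominal, with 1% DMSO; incubation: 2 h enzyme incubation at 37 °C; signal: epi absorbance; measure: percent inhibition; benchmarks: high control without enzyme, low control DMSO plus TDP2; repeats: singlicate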
GSTO1 inh conf: GSTO1 inhibitor hit confirmation, counter-screen for RBBP9 inhibitor project, biochemical, fluorescence polarization, triplicate. actives 54% (n = 2,400). inhibition, % at 5.96 µM. recombinant GSTO1, probe fluorescence polarization. shares compounds with GSTO1 inh;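 active = inhibition above the primary screen's cutoff, its mean inhibition plus 3 SD, cut at about 35% in these data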;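 note: loss of polarization as inhibitors block binding of rhodamine sulfonate ester activity probe; 0% = GSTO1 with DMSO and 100% = wells lacking GSTO1 enzyme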
PP1 inh confirm: PP1 phosphatase inhibitors, confirmation, biochemical, fluorescence, OMFP substrate, triplicate. purified PP1alpha. inhibition, % at 6.7 µM. shares compounds with PP1 inh. actives 52% (n = 1,900). AID 2358, 2010;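 active = mean PP1 inhibition above a set limit taken from the earlier primary screen, cut at about 15% in these data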
PP5 counter: PP5 phosphatase inhibition by PP1 hits, confirmation, counter-screen for PP1 inhibitor project, biochemical, fluorescence, triplicate; shares compounds with PP1 inh; purified PP5c, OMFP fluorescence; inhibition, % at 6.7 µM; actives 4% (n = 1,900); AID 2360, 2010;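 active = mean PP5 inhibition over triplicate wells above about 9.5% taken from the earlier PP1 screen, limit read from the data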
Apaf-1 inh conf2: Apaf-1 inhibitors, single-dose retest, confirmation, biochemical, fluorescence, DEVD-Rh110, 20 µM | shares compounds with Apaf-1 inh | reconstituted apoptosome, caspase-3 DEVD-Rh110 fluorescence | inhibition, % at 20 µM | actives 25% (n = 1,800) | AID 504614, 2011;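 active = mean inhibition of at least 40% at 20 µM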;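 note: plate controls were DMSO wells for no effect and DEVD-CHO caspase inhibitor control wells for full effect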
Rh110 quench: Rh110 fluorescence interference by putative Apaf-1 inhibitors, confirmation, artefact control for Apaf-1 inhibitor project, biochemical, 20 µM; AID 504615, 2011; quenched caspase reaction; shares compounds with Apaf-1 inh; 1,800 tested, under 10 active; activation (fluorescence interference), % at 20 µM;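 active = signal rise of 40% or more at 20 µM, treated as a fluorescence artifact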
Apaf1 inh interf: fluorescence interference of Apaf-1 inhibitor hits, dose response, artefact control for Apaf-1 inhibitor project; 460 tested, under 10 active; IC50, µM; fluorescence interference counterscreen, Apaf-1 assay format; shares compounds with Apaf-1 inh; AID 588538, 2011; call rule not given here
TDP2 inh conf: human TDP2 enzyme inhibitors, retest, confirmation, biochemical, epi absorbance, recombinant enzyme; shares compounds with TDP2 inh; absorbance read-out; inhibition, % at 12.8 µM; actives 22% (n = 1,100); in the data active = inhibition above about 25%;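 note: 0% = vehicle with enzyme and 100% = no enzyme buffer only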
Active calls of the source: *; / = no result shown.

SMILES	Apaf-1 inh	PP5 primary	PP1 inh	GSTO1 inh	TDP2 inh	GSTO1 inh conf	Apaf-1 inh conf2	Rh110 quench	TDP2 inh conf	others
Cc1nc2ccc(C(=O)OCc3nnc(-c4ccc(Br)cc4)o3)cc2nc1C	-2.9	2.5	0.8	7.0	13.2	/	/	/	/
O=C(O[C@H]1CC[C@@]23CCCN2C(=O)CCC[C@H]3C1)N1CCN(c2ccccc2)CC1	/	/	/	/	-2.0	/	/	/	/
Nc1ccc2c(c1)C(=O)C(=O)c1ccccc1-2	97.5*	8.1	38.6*	94.2*	97.6*	94.2*	99.2*	2.2	87.0*	Apaf1 inh interf=>100
CN(C(=S)Nc1cccnc1)c1ccc(O)cc1	/	3.7	9.3	82.8*	29.5*	5.2	/	/	9.7
COc1ccc(C(CCOC(=O)Oc2ccccc2)c2cc(OC)c(OC)c(OC)c2)cc1 (centres undefined)	/	/	/	/	2.6	/	/	/	/
COc1ccccc1/C=C1/C(=O)N(c2ccccc2)N=C1C	92.5*	2.8	-1.5	45.8*	80.2*	12.6	21.2	7.0	13.8
Cc1cc(=O)n(-c2ccccc2Cl)[nH]1	33.2	-3.3	-5.4	47.7*	59.0*	4.5	/	/	9.9
COC(=O)c1cc(C)nc2c1C(=O)C(=O)C=C2N1CCOCC1	98.5*	7.3	15.7*	99.5*	87.4*	95.3*	100.2*	4.4	88.6*	Apaf1 inh interf=>100
CCOc1ccc(NC(=O)CN2C(=O)c3cccc4cccc2c34)cc1	/	/	/	/	-9.9	/	/	/	/
Clc1ccc(C2Nc3cccc4cccc(c34)N2)cc1Cl	6.7	1.4	1.3	23.5	-7.6	/	/	/	/
Cc1ccc(S(=O)(=O)N2CC(CBr)=CCC2c2ccccc2)cc1 (centres undefined)	/	/	/	/	-2.0	/	/	/	/
CN1c2ccccc2C(C)(C)C12C=Nc1c(ccc3ccccc13)O2 (centres undefined)	25.8	4.3	5.2	90.3*	33.3*	5.5	/	/	4.8
O=S(=O)(Nc1ccc(O)c2ccccc12)c1cccs1	52.4*	3.2	-2.9	64.3*	49.8*	16.0	/	/	30.1*
COc1cc(/C=C2\N=C(c3ccccc3)OC2=O)ccc1OCc1c(C)no[n+]1[O-]	10.3	0.1	1.6	3.2	-11.6	/	/	/	/
CCOc1ccc(-n2c(SCC(=O)Nc3ccccc3-c3ccccc3)nnc2-c2ccccc2)cc1	/	/	/	/	-6.5	/	/	/	/
Cc1cc(=O)oc(C)c1C(=O)O	-17.3	-0.3	-3.1	-1.2	6.8	/	/	/	/
C#CCOc1ccc(/C=C2/C(=O)N(c3cccc(C(=O)O)c3)N=C2C)cc1OC	42.6*	9.4	2.4	70.5*	71.4*	8.5	27.6	19.0	18.1
Cc1ccccc1NC(=O)CN1CCCC1	/	/	/	/	2.5	/	/	/	/
Cc1noc(C)c1S(=O)(=O)N1CCCc2nc(-c3ccc(Br)cc3)ccc21	/	/	/	/	-5.7	/	/	/	/
Cc1cccc(C)c1NC(=O)CSc1nnc(-c2ccco2)c(-c2ccco2)n1	41.7*	2.3	11.4	58.4*	/	39.6*	26.9	1.7	/
COc1ccc(CCn2c(N)c(C(=O)NCc3ccco3)c3nc4ccccc4nc32)cc1OC	62.8*	5.1	1.3	51.7*	25.2*	0.4	15.5	2.8	25.6*
O=C1C=C(N2CCCCC2)c2ccccc2C1=O	97.6*	5.3	1.8	90.6*	69.8*	88.3*	99.6*	3.1	85.1*	Apaf1 inh interf=>100
O=C1C=C(O)c2cccc(O)c2C1=O	43.8*	5.0	-1.9	43.0*	32.2*	40.5*	/	/	13.3
Cc1cc(=O)n(CCCc2ccccc2)[nH]1	11.9	-5.8	3.4	42.2*	37.3*	7.9	/	/	5.9
C=CCN(CC=C)Cc1c(O)ccc2c1oc(=O)c1ccccc12	46.8*	0.7	0.7	54.8*	-8.7	28.7	41.2*	3.0	/	Apaf1 inh interf=>100
SMILES	Apaf-1 inh	PP5 primary	PP1 inh	GSTO1 inh	TDP2 inh	GSTO1 inh conf	Apaf-1 inh conf2	Rh110 quench	TDP2 inh conf	others
COc1cccc(C(=O)N2CCC2(C)C(=O)NC(C)C)c1 (centres undefined)	/	/	/	/	2.4	/	/	/	/
CC1(C)Cc2ccccc2C2=NNC(=O)C2=N1	62.1*	0.2	-4.0	55.5*	28.2*	81.8*	63.9*	2.9	34.1*	Apaf1 inh interf=>100
O=C1/C(=C/C=C/c2ccco2)SC(=S)N1c1ccc(O)cc1	12.4	-0.9	38.3*	45.9*	26.0*	23.9	/	/	13.6	PP1 inh confirm=6.3;PP5 counter=-2.0
Nc1ccc2nn(-c3cccc4ccccc34)nc2c1	96.1*	-2.9	1.4	60.9*	36.2*	6.6	75.3*	11.6	35.9*	Apaf1 inh interf=>100
Cc1c[nH]c2cccc(-c3ccccc3)c12	/	/	/	/	-2.2	/	/	/	/
COCCN1C=C2C(=O)C(C)(OC(=O)C3CCCC3)C(=O)C(c3ccccc3)=C2C=C1CCCC(=O)OC (centres undefined)	29.8	0.8	-0.5	45.4*	30.2*	26.4	/	/	22.1
CC(C)CC(CCOCCO)NC(=O)OCc1ccccc1[N+](=O)[O-] (centres undefined)	/	/	/	/	1.7	/	/	/	/
Cc1cc(=O)n(-c2ccc(O)cc2)[nH]1	21.1	5.9	-1.9	73.2*	55.9*	8.2	/	/	15.0
O=C(Nc1ccc(Cl)c(-c2nc3ccccc3[nH]2)c1)c1ccc2c(c1)OCO2	6.6	3.2	0.4	-23.2	-3.8	/	/	/	/
COc1cc2c(cc1OC)/C(=C/C(=O)OCc1ccccc1)OC2	/	/	/	/	-2.5	/	/	/	/
COCCCN1C(=O)[C@H](CC(=O)NCC23CC4CC(CC(C4)C2)C3)[C@]2(C(=O)OC)CCCCC=C12	/	/	/	/	1.6	/	/	/	/

Screens: PubChem BioAssay, several laboratories
